ChEMBL document CHEMBL4834420, “Projected Dose Optimization of Amino- and Hydroxypyrrolidine Purine PI3Kδ Immunomodulators” (J Med Chem, 2021)

Legend:
[1] = target: T1, Phosphatidylinositol 4,5-bisphosphate 3-kinase catalytic subunit delta isoform (Mus musculus) (UniProt O35904); assay: Inhibition of PI3Kdelta in Foxp3-GFP C57BL/6 mouse assessed as reduction in Treg population at 30 to 100 mg/kg administered upto 7 days; format: organism-based; design: scale not given: the % may be the effect or the level left; details: dose 30-100 mg/kg, time day <=7
T1 sequence (whole entry): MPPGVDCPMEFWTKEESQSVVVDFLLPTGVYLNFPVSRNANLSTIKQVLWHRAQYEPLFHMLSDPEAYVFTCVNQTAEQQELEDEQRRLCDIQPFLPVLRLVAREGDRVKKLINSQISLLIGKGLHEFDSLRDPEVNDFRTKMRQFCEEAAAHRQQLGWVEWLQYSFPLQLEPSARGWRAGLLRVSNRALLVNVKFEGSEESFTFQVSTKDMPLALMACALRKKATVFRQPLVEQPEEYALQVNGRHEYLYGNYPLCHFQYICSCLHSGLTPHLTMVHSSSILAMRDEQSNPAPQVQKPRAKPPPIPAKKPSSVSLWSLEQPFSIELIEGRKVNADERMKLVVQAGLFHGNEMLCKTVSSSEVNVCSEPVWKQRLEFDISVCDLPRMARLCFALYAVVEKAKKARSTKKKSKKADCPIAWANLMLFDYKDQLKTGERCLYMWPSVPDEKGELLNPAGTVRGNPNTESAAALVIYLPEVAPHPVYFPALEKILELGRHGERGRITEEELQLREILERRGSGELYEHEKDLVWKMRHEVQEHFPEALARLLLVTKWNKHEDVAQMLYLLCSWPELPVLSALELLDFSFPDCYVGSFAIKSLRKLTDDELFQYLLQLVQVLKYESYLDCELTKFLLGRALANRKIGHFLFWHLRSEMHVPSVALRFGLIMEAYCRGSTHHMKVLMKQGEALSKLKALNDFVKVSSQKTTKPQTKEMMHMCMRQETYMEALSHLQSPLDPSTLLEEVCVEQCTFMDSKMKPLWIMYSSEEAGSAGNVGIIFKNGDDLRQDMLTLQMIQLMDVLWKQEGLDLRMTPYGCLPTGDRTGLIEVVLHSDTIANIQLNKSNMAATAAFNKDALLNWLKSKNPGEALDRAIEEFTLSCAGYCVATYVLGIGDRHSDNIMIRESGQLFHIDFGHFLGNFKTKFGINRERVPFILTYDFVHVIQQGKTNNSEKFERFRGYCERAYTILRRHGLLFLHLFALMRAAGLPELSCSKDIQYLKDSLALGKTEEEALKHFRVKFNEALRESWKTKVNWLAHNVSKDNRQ
Method in brief: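 C57BL/6 Foxp3-GFP reporter mice were dosed at 30 and 100 mg/kg/day for up to 7 days. Treg population was monitored by bioluminescence imaging 10 min after ip injection of 3 mg luciferin. Radiance was quantified as photons/s/cm²/steradian. Diphtheria toxin served as a positive control.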

Cytochrome P450 1A2 = target: T2, Cytochrome P450 1A2 (Homo sapiens, UniProt P05177); assay: Inhibition of CYP1A2 (unknown origin); format: ADME
T2 sequence (P05177 whole entry): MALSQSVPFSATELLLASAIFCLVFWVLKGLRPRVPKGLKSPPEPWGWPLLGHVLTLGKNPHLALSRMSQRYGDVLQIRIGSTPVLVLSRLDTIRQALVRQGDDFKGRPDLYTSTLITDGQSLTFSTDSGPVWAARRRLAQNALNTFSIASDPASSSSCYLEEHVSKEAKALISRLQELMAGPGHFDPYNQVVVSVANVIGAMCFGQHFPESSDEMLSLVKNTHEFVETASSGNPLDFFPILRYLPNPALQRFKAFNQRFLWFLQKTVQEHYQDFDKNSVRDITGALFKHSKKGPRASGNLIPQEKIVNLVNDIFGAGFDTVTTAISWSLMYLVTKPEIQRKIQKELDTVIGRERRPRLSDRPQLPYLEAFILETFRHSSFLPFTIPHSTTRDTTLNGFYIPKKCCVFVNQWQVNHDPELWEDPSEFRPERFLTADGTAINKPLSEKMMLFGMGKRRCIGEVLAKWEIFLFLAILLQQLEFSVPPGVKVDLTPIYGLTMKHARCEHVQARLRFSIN

[2] = Half life in C57BL/6 mouse; format: ADME; details: in vivo
Cytochrome P450 2D6 = Cytochrome P450 2D6 (Homo sapiens, UniProt P10635); assay: Inhibition of CYP2D6 (unknown origin); format: ADME
Chain of Cytochrome P450 2D6 (P10635 whole entry): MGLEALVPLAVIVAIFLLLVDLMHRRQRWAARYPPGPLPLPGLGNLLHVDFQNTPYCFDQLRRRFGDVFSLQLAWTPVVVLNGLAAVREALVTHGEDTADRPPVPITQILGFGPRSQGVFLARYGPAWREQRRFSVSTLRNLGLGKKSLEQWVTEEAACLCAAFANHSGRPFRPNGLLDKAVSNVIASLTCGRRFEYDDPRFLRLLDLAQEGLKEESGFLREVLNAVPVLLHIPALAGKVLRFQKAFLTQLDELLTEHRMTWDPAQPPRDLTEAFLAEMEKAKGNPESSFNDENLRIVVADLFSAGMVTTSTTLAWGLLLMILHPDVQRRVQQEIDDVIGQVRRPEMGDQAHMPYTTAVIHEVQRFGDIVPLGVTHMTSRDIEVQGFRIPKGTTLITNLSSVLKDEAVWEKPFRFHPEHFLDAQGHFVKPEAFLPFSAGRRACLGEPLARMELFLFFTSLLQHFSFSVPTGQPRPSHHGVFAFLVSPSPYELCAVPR

[3] = target: Voltage-gated inwardly rectifying potassium channel KCNH2 (Homo sapiens, UniProt Q12809); assay: Inhibition of hERG (unknown origin)
Chain of Voltage-gated inwardly rectifying potassium channel KCNH2 (Q12809 whole entry, canonical isoform): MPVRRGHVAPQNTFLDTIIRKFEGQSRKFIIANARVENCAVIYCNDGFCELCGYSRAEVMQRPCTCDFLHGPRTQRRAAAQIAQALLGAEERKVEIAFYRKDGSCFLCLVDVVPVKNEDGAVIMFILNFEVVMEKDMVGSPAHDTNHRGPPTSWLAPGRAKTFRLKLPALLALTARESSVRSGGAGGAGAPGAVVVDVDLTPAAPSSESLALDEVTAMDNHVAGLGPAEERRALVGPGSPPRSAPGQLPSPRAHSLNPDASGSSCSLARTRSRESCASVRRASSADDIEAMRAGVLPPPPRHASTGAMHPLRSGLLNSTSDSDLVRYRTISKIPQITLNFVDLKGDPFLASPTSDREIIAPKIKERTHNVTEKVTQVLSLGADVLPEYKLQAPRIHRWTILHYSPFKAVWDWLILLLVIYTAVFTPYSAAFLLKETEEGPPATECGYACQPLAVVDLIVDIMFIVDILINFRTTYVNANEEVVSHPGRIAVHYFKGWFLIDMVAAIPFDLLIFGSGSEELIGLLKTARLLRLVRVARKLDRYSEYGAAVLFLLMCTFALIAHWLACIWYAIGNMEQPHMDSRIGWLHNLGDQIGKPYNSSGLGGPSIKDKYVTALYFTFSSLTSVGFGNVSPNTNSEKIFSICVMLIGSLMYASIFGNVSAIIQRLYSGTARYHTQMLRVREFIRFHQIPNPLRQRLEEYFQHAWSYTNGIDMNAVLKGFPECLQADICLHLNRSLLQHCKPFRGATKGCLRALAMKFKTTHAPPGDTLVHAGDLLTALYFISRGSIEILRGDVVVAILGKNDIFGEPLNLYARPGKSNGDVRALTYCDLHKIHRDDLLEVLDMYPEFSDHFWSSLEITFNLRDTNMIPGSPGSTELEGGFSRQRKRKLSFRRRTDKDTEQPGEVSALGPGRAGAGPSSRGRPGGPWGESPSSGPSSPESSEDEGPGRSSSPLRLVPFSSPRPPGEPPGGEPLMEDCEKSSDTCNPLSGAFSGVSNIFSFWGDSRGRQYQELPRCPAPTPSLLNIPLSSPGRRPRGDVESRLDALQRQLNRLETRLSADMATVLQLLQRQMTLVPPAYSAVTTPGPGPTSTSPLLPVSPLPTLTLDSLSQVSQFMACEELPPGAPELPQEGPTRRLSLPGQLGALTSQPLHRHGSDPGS

[4] = target: T3, Phosphatidylinositol 4,5-bisphosphate 3-kinase catalytic subunit delta isoform (Homo sapiens, UniProt O00329); assay: Inhibition of PI3Kdelta in human whole blood assessed as reduction in anti-CD79b antibody-induced CD69 expression preincubated for 60 mins followed by anti-CD79b antibody stimulation and measured after 3 hrs by FACS analysis; format: tissue-based
T3 sequence (O00329 whole entry): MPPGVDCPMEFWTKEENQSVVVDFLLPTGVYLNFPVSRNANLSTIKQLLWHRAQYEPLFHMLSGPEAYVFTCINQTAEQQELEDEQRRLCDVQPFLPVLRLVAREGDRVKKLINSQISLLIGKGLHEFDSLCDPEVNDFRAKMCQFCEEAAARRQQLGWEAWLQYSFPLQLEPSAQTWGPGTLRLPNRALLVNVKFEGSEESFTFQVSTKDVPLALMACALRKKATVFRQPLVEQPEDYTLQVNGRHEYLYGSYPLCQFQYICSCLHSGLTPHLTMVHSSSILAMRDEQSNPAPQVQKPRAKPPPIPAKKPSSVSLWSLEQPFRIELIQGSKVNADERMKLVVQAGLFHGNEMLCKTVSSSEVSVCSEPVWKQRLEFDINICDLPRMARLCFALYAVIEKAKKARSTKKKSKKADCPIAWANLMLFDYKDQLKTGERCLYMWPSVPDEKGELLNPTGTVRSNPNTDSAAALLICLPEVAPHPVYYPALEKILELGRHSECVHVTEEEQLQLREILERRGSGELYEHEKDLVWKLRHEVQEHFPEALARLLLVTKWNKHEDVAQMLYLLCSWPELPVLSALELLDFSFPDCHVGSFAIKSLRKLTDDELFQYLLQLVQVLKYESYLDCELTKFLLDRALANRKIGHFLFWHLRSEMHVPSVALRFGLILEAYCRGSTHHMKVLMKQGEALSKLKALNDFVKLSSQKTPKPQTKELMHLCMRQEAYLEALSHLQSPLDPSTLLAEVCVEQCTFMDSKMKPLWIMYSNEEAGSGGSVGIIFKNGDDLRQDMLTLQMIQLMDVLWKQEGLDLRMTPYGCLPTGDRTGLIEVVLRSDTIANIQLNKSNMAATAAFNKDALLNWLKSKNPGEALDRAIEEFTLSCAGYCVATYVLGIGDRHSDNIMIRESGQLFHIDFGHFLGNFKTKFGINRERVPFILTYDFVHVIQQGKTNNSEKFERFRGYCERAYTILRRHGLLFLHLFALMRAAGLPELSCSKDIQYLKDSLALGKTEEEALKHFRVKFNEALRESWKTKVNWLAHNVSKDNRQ

- Activity [1]: 70%
- IC50 (Cytochrome P450 1A2): > 50 µM
- half-life [2]: 48 min
- IC50 (Cytochrome P450 2D6): > 50 µM
- IC50 [4]: 0.065 µM
SMILES: CCn1c(-c2cnc(C)nc2)nc2c(N[C@H]3CCN(C(=O)C4CC4)C3)ncnc21
- IC50 [3]: > 50 µM
